Legend:
[1] = (§1) Selectivity index, ratio of CC50 for African green monkey Vero cells to IC50 for promastigote stage of Leishmania donovani MHOM/IN/80/Dd8; format: functional; conditions: in the assay text read “amastigote stage” for “promastigote stage”
Procedure, shortened: (§2)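 SI was calculated as Vero CC50 (MTT, 72 h) divided by IC50 against intracellular amastigotes in J-774A.1 cells (luciferase luminescence, 72 h).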

Leishmania donovani [2] = test: Antiamastigote activity against amastigote stage of Leishmania donovani MHOM/IN/80/Dd8 expressing luciferase firefly reporter gene infected in mouse J774A1 cells after 72 hrs by luminescence assay; format: functional, organism-based; conditions: MHOM/IN/80/Dd8, J774.A1, 72 h
Procedure, shortened: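 J-774A.1 macrophages were seeded at 4 x 10^4/mL in RPMI-1640 with 10% heat-inactivated FCS at 37 °C, 5% CO2. After 24 h they were infected with stationary-phase luciferase-expressing promastigotes at 4 x 10^5/mL. Uninternalized parasites were washed off after 24 h. Compounds were tested at 7 dilutions from 40 µM for 72 h. Luminescence was read with Steady Glo. IC50 came from four-parameter Hill fitting, averaged over at least duplicates.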

Leishmania donovani [3] = test: Antipromastigote activity against Leishmania donovani MHOM/IN/80/Dd8 expressing luciferase firefly reporter gene at 25 uM after 96 hrs by luminescence assay; conditions: MHOM/IN/80/Dd8, 96 h
[4] = Cytotoxicity against African green monkey Vero cells assessed as cell viability after 72 hrs by MTT assay; format: cell-based; conditions: chlorocebus sabaeus
Procedure, shortened: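 Vero cells at 1 x 10^5/mL were exposed to 7 concentrations from 400 µM at 37 °C in CO2 for 72 h. MTT (5 mg/mL in PBS) was then added for 2 h at 37°C. Formazan was dissolved in DMSO and absorbance read at 540 nm. CC50 was estimated and averaged over at least duplicates.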

Leishmania donovani [5] = test: Antileishmanial activity against Leishmania donovani MHOM/IN/80/Dd8 infected in golden hamster assessed as inhibition of amastigotes multiplication at 50 mg/kg, ip for 5 days treatment started 15 days after infection measured on day 7; format: functional; conditions: MHOM/IN/80/Dd8, ip, route intraperitoneal
Procedure, shortened: (§3)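 Golden hamsters of both sexes were infected intracardially with 1 x 10^7 amastigotes. A pre-treatment splenic biopsy was taken after 15 days, and only animals with +1 grade infection (5-10 amastigotes/100 spleen cell nuclei) were used, five per compound. Dosing began 2 days after that biopsy and ran on consecutive days. Splenic biopsy on day 7 after the last dose was Giemsa-stained. PI = 100-[(ANAT x 100)/(INAT x TIUC)].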

Leishmania donovani [6] = test: Antileishmanial activity against Leishmania donovani MHOM/IN/80/Dd8 infected in golden hamster assessed as inhibition of amastigotes multiplication at 50 mg/kg, ip for 10 days treatment started 15 days after infection measured on day 7; format: functional; conditions: MHOM/IN/80/Dd8, ip, route intraperitoneal; procedure, shortened: as §3
Leishmania donovani [7] = test: Antileishmanial activity against Leishmania donovani MHOM/IN/80/Dd8 infected in golden hamster assessed as inhibition of amastigotes multiplication at 100 mg/kg, ip for 5 days treatment started 15 days after infection measured on day 7; format: functional; conditions: MHOM/IN/80/Dd8, ip, route intraperitoneal; procedure, shortened: as §3
Leishmania donovani [8] = test: Antileishmanial activity against Leishmania donovani MHOM/IN/80/Dd8 infected in golden hamster assessed as inhibition of amastigotes multiplication at 30 mg/kg, po for 5 days treatment started 15 days after infection measured on day 7; format: functional; procedure, shortened: as §3
Vero = test: as §1; format: functional; conditions: in the assay text read “amastigote stage” for “promastigote stage”; procedure, shortened: as §2
Leishmania donovani [9] = test: Antileishmanial activity against Leishmania donovani MHOM/IN/80/Dd8 infected in golden hamster assessed as inhibition of amastigotes multiplication at 40 mg/kg, ip for 5 days treatment started 15 days after infection measured on day 7; format: functional, organism-based; parameters: dose 40 mg/kg; procedure, shortened: as §3

| IC50 (Leishmania donovani [2]) [µM] | Molecule | Ratio CC50/IC50 [1] | inhibition at 25 µM (Leishmania donovani [3]) [%] | CC50 at 72 h [4] [µM] | also measured |
| --- | --- | --- | --- | --- | --- |
| 12.1 | CC1(C)C=Cc2c(ccc(C(=O)/C=C/c3cc4ccccc4nc3Cl)c2O)O1 | 21.2 | 100 | 257 |  |
| 17 | CC1(C)C=Cc2c(ccc(C(=O)/C=C/c3ccc(F)c(F)c3)c2O)O1 | 8.6 | 99.9 | 146 |  |
| > 20 | CC1(C)C=Cc2c(ccc(C(=O)/C=C/c3ccc(O)cc3)c2O)O1 |  | 70.2 |  |  |
| 4.1 | CC(C)=CCOc1ccc(C(=O)/C=C/c2ccc(N(C)C)cc2)cc1 | >97.6 | 84.2 | > 400 |  |
| 2 | CCN(CC)CCOc1ccc(/C=C/C(=O)c2ccc3c(c2OCCN(CC)CC)C=CC(C)(C)O3)cc1 | 162.5 | 100 | 325 | inhibition in vivo at 50 mg/kg (Leishmania donovani [5]): 48.5% |
| 6.1 | CC(=O)Nc1ccc(/C=C/C(=O)c2ccc3c(c2O)C=CC(C)(C)O3)cc1 | 45.6 | 98.7 | 278 |  |
| > 20 | CC(C)=CCC/C(C)=C/CC/C(C)=C/COc1ccc(C(=O)/C=C/c2ccc(N(C)C)cc2)cc1 |  | 76.1 |  |  |
| 17.7 | CC1(C)C=Cc2c(ccc(C(=O)/C=C/c3ccc(OCCN4CCCCC4)cc3)c2O)O1 | >22.6 | 100 | > 400 |  |
| > 20 | CC1(C)C=Cc2c(ccc(C(=O)/C=C/c3cc(C=O)ccc3O)c2O)O1 |  | 94.5 |  |  |
| > 20 | CC1(C)C=Cc2c(ccc(C(=O)/C=C/c3ccc(Br)cc3)c2O)O1 |  | 100 |  |  |
| 12.1 | CCOc1cc(/C=C/C(=O)c2ccc3c(c2O)C=CC(C)(C)O3)ccc1F | 15.3 | 99.9 | 185 |  |
| 3.1 | COc1ccc(/C=C/C(=O)c2ccc(OC/C=C(\C)CCC=C(C)C)cc2)cc1 | 47.2 | 93 | 146 | inhibition in vivo at 50 mg/kg (Leishmania donovani [6]): 83.3%; inhibition in vivo at 100 mg/kg (Leishmania donovani [7]): 75.9% |
|  | CC1(C)C=Cc2c(ccc(C(=O)/C=C/c3cnc4ccccc4c3)c2O)O1 |  | 62.2 |  |  |
| > 20 | CC1(C)C=Cc2c(ccc(C(=O)/C=C/c3ccc4ccoc4c3)c2O)O1 |  | 91.2 |  |  |
| 13.9 | CC1(C)C=Cc2c(ccc(C(=O)/C=C/c3ccc(Cl)c(Cl)c3)c2O)O1 | 10.2 | 99.9 | 142 |  |
| 2.5 | CC1(C)C=Cc2c(ccc(C(=O)/C=C/c3ccc(OCCN4CCCC4)cc3)c2OCCN2CCCC2)O1 | 103.2 | 99.9 | 258 |  |
| 5.3 | Cc1ccc2nc(Cl)c(/C=C/C(=O)c3ccc4c(c3O)C=CC(C)(C)O4)cc2c1 | 75.3 | 99.8 | 399 |  |
| 2 | CC1(C)C=Cc2c(ccc(C(=O)/C=C/c3ccccn3)c2O)O1 | 10.2 | 99.9 | 20.5 |  |
| 22.2 | CC1(C)C=Cc2c(ccc(C(=O)/C=C/c3cccnc3)c2O)O1 | 0.4 | 100 | 8.6 |  |

| IC50 (Leishmania donovani [2]) [µM] | Molecule | Ratio CC50/IC50 [1] | inhibition at 25 µM (Leishmania donovani [3]) [%] | CC50 at 72 h [4] [µM] | also measured |
| --- | --- | --- | --- | --- | --- |
| > 20 | CC1(C)C=Cc2c(ccc(C(=O)/C=C/c3ccc(OCCN4CCCC4)cc3)c2O)O1 |  | 100 |  |  |
|  | CCCCCCCCCCCCCCCCOP(=O)([O-])OCC[N+](C)(C)C [MILTEFOSINE] | 6.2 | 100 |  | inhibition in vivo at 30 mg/kg (Leishmania donovani [8]): 98.5% |
| 11.9 | COc1ccc(/C=C/C(=O)c2ccc3c(c2O)C=CC(C)(C)O3)cc1OC | 22.4 | 98.2 | 267 |  |
| 14.9 | CCN(CC)CCOc1ccc(/C=C/C(=O)c2ccc3c(c2O)C=CC(C)(C)O3)cc1 | 22.9 | 100 | 341 |  |
| 5.2 | CC1(C)C=Cc2c(ccc(C(=O)/C=C/c3ccc([N+](=O)[O-])cc3)c2O)O1 | 20.4 | 97.4 | 106 |  |
| 9.3 | CN(C)c1ccc(/C=C/C(=O)c2ccc(OCCN3CCCCC3)cc2)cc1 | 27 | 99.9 | 251 |  |
| 9.3 | CC(C)=CCC/C(C)=C/COc1ccc(C(=O)/C=C/c2ccc(O)cc2)cc1 | 1.4 | 95.2 | 12.9 |  |
| 19.8 | CN(C)c1ccc(/C=C/C(=O)c2ccc3c(c2O)C=CC(C)(C)O3)cc1 | >20.2 | 97.1 | > 400 |  |
|  | sodium stibogluconate |  |  |  | Ratio CC50/IC50 (Vero): > 8; inhibition (Leishmania donovani [9]): 89.5% |
| 5.1 | CCOc1ccc(/C=C/C(=O)c2ccc3c(c2O)C=CC(C)(C)O3)cc1 | 42.1 | 88.9 | 215 |  |
| 16.7 | CC1(C)C=Cc2c(ccc(C(=O)/C=C/c3ccc(F)cc3)c2O)O1 | 9.5 | 99 | 158 |  |
| > 20 | CCOc1ccc(/C=C/C(=O)c2ccc(OCCN3CCCCC3)cc2)cc1 |  | 99.9 |  |  |
|  | CC(C)=CCC/C(C)=C/COc1ccc(C(=O)/C=C/c2ccc(OCCN3CCCC3)cc2)cc1 |  | 100 |  |  |
| 2.8 | CC1(C)C=Cc2c(ccc(C(=O)/C=C/c3ccc(OCCN4CCCCC4)cc3)c2OCCN2CCCCC2)O1 | 30.9 | 100 | 86.5 |  |
| 17.9 | CC1(C)C=Cc2c(ccc(C(=O)/C=C/c3ccc(Cl)cc3)c2O)O1 | 5.1 | 99.9 | 92.2 |  |
| 9.7 | CC1(C)C=Cc2c(ccc(C(=O)/C=C/c3ccc(Cl)cc3Cl)c2O)O1 | 13.5 | 99.9 | 131 |  |
| 8.2 | CC1(C)C=Cc2c(ccc(C(=O)/C=C/c3ccc(C#N)cc3)c2O)O1 | 9.8 | 99.6 | 80.2 |  |
| > 20 | O=C(/C=C/c1ccc(OCCN2CCCCC2)cc1)c1ccc(OCCN2CCCCC2)cc1 |  | 99.9 |  |  |

Source: ChEMBL document CHEMBL3259782, “Synthesis and biological evaluation of chalcones as potential antileishmanial agents” (Eur J Med Chem, 2014)
